For assay [1], the target named is T1, Aminopeptidase N (Sus scrofa, UniProt P15145).
T1 sequence (P15145 whole entry): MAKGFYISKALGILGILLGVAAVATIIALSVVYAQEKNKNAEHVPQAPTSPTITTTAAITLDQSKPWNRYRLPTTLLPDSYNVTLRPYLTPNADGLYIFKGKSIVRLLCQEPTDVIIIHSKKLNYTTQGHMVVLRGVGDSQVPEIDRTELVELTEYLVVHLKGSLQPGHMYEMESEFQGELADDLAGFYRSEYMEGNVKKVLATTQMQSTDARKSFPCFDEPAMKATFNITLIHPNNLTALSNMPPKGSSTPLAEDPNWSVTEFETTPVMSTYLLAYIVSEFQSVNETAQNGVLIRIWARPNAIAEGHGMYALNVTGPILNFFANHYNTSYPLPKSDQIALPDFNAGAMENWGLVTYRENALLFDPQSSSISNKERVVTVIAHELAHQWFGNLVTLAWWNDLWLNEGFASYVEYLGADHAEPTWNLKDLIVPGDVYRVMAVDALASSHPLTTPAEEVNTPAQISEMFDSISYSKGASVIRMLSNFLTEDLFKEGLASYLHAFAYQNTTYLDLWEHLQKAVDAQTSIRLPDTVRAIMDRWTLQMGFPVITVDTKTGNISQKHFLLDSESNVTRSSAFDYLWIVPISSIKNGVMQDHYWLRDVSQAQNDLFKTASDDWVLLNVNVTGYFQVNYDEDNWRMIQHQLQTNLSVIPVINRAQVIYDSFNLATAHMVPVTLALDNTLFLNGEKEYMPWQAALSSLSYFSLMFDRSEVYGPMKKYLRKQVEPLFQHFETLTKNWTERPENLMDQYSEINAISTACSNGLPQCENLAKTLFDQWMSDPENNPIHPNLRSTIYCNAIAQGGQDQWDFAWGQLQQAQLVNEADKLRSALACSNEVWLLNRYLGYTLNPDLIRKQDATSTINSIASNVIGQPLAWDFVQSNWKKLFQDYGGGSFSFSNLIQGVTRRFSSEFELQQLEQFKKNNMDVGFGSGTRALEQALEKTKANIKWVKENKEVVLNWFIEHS
Put plainly: Inhibition of pig kidney APN using L-Leu-p-nitroanilide as substrate incubated for 5 mins prior to substrate addition measured after 30 mins by UV/VIS spectrophotometry. In outline: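 Porcine kidney microsomal APN, 6 μg/mL final, in 50 mM PBS pH 7.2 with 0.5% DMSO final. Inhibitor and enzyme preincubated 5 min at room temperature. Percent inhibition from control and zero-setting OD; IC50 calculated.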

The target of assay [2] is 72 kDa type IV collagenase (Homo sapiens, UniProt P08253). Put plainly: Inhibition of recombinant MMP2 using succinylated gelatin as substrate incubated for 10 mins prior to substrate addition measured after 1 hr by UV/VIS spectrophotometry. A digest of the protocol:
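Recombinant MMP-2 and compound, both in 50 mM sodium borate pH 8.5, held 10 min at 37 °C. Succinylated gelatin then added for 60 min at 37 °C. Free amines developed with 0.03% picrylsulfonic acid, 20 min at room temperature, read at 450 nm. Inhibition from control and zero-setting OD; IC50 calculated; three assays, SD <10% of means.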

Assay [3] deals with Aminopeptidase N (Homo sapiens, UniProt P15144). Description: Inhibition of APN in human ES2 cell surface using L-Leu-p-nitroanilide as substrate incubated for 5 mins prior to substrate addition measured after 1 hr by UV/VIS spectrophotometry. A digest of the protocol:
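Enzyme source: intact ES-2 cells, 2 × 10^5 per well, in 10 mM PBS pH 7.4 with 0.1% DMSO final. Inhibitors preincubated with cells 5 min at room temperature. L-Leu-p-nitroanilide then added, 1 h at 37 °C. Inhibition from control and zero-setting OD; IC50 calculated; mean ± SD of three assays.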

Assay [4] has as its system ES2. Description: Antimetastatic activity against human ES2 cells assessed as inhibition of migration through transwell chamber without matrigel coating at 100 ug/mL after 3 hrs by crystal voilet staining. Type of assay: functional, cell-based. In outline: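 Uncoated transwell inserts. Upper chamber holds compound at 100 µg/mL in RPMI-1640 with 1% FBS, 0.1% DMSO final, plus ES-2 cells (60000 per well). Migration 3 h at 37 °C in CO2. Upper-side cells swabbed away; migrated cells fixed and stained with 0.1% crystal violet, extracted with 33% acetic acid, read at 595 nm. Rate uses treated, control and blank OD. Repeated ≥3 times in triplicate.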

The nature of assay [5]: Antiproliferative activity against human ES2 cells after 48 hrs by MTT assay. It is filed as functional, cell-based. Conditions: ES-2, 48 h. A digest of the protocol:
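ES-2 cells grown in RPMI-1640 with 10% FBS, seeded 8000 per well and left to adhere 10 h. Compounds then added at a range of concentrations in the same medium with 0.1% DMSO, 48 h at 37 °C in CO2. MTT added for 4 h; formazan dissolved in DMSO, read at 590 nm. Inhibition from control and zero-setting OD; IC50 calculated; three assays.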

For assay [6], the system named is ES2. Put plainly: Antimetastatic activity against human ES2 cells assessed as inhibition of invasion through transwell chamber with matrigel coating after 8 hrs by crystal voilet staining. It is filed as functional, cell-based. A digest of the protocol:
(§1)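 ES-2 cells (100,000 per insert) in RPMI-1640 with 1% FBS placed on Matrigel inserts rehydrated 2 h; lower chamber RPMI-1640 with 10% FBS. Compound at 10 and 100 μg/mL with 0.1% DMSO final added to upper chamber. Invasion 8 h at 37 °C in CO2. Non-invading cells swabbed off; remaining cells fixed and crystal-violet stained, counted in five random ×100 fields per insert. At least three experiments, triplicates.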

Assay [7] is described as follows: Antimetastatic activity against human ES2 cells assessed as inhibition of invasion through transwell chamber with matrigel coating at 10 to 100 ug/mL after 8 hrs by crystal voilet staining relative to control. Type of assay: functional. In outline: as §1

Consider 26 compounds from ChEMBL document CHEMBL2034854, “Design, synthesis and biological evaluation of novel amino acid ureido derivatives as aminopeptidase N/CD13 inhibitors” (Bioorg Med Chem, 2012).

Activity calls are given as the source filed them. The calls are words filed in the database; no cut-off is given here. Bounds are passed on as bounds.

Sequence of Aminopeptidase N (Homo sapiens, UniProt P15144) (P15144 whole entry): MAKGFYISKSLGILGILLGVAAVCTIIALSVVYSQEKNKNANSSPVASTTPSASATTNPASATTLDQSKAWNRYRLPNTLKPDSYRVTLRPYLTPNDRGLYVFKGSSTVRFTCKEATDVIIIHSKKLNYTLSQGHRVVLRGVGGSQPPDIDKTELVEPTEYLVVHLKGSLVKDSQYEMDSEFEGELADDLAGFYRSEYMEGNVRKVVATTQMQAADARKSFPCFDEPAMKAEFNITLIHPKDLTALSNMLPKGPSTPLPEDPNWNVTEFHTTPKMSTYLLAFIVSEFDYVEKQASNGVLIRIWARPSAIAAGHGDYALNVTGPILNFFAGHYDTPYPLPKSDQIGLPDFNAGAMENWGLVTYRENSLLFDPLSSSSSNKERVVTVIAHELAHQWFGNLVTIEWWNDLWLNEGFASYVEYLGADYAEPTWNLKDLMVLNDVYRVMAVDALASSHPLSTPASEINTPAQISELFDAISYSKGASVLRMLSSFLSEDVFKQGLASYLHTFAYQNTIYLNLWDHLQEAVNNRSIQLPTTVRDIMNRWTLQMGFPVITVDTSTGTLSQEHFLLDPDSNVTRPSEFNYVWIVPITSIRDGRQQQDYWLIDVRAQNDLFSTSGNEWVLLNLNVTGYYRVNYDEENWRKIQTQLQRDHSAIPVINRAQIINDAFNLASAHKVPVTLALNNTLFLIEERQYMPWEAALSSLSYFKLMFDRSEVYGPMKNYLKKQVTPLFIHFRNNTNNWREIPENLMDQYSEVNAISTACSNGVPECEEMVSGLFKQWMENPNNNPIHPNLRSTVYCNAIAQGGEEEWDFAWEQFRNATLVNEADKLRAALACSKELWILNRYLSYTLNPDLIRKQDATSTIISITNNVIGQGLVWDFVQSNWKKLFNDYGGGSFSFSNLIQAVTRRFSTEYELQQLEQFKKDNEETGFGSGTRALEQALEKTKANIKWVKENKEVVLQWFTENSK
Sequence of 72 kDa type IV collagenase (P08253 whole entry): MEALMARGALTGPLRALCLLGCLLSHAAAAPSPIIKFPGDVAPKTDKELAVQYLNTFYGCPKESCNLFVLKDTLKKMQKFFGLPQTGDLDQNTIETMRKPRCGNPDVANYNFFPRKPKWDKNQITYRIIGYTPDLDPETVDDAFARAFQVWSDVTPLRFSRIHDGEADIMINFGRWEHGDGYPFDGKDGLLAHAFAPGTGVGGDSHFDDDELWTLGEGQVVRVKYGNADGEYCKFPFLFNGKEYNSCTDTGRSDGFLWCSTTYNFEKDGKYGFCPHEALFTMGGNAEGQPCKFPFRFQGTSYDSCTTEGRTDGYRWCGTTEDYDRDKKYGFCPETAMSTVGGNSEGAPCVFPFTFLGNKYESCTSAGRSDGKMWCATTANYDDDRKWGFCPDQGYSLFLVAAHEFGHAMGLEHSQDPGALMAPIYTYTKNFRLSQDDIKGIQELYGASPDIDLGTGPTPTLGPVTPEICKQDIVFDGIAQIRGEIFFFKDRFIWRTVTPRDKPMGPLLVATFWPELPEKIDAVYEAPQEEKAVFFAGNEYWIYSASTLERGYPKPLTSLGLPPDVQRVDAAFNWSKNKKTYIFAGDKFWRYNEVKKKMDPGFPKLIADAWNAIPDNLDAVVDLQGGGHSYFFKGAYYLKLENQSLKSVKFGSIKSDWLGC

Regarding `O=C(CNC(=O)NCc1ccccc1)NO`, in assay [1], half-maximal inhibition (IC50) required 32 µM. Turning to `O=C(NCc1ccccc1)N[C@@H](Cc1ccccc1)C(=O)NO`, the IC50 in assay [2] is over 500 µM; in assay [1] it was 5.6 µM; in assay [3] it was 16 µM; in assay [5], 510 µM. In addition, the inhibition result in assay [4] was “inactive”. Compound `C[C@H](NC(=O)NC(C)(C)C)C(=O)NO` came in with an IC50 in assay [1] of over 100 µM. Consider `CC(C)C[C@H](NC(=O)NCCc1ccccc1)C(=O)NO`, for which the IC50 was over 500 µM in assay [2], 1.1 µM in assay [1], 5.1 µM in assay [3] and 96 µM in assay [5]. In addition, the inhibition result in assay [6] is “Dose-dependent effect”. Moreover, in assay [7], the “inhibition (INH)” value was 55%. For the same compound, the inhibition result in assay [4] is “inactive”.

Regarding `CC(C)(C)NC(=O)NCC(=O)NO`, the IC50 in assay [1] is over 100 µM. The same measure, in the same setting: in the case of `CC(C)[C@H](NC(=O)NCc1ccccc1)C(=O)NO` it was 17 µM; in that of `C[C@H](NC(=O)NCc1ccccc1)C(=O)NO`, 21 µM; in that of `CC(C)(C)NC(=O)N[C@@H](Cc1ccccc1)C(=O)NO`, over 100 µM. Still for that read-out and setting: to `CC(C)C[C@H](NC(=O)OCc1ccccc1)C(=O)NO` belongs 9.1 µM. Same read-out and setting: in the case of `CC[C@H](C)[C@H](NC(=O)NC(C)(C)C)C(=O)NO` it was over 100 µM. As for `CC(C)[C@H](NC(=O)NCCc1ccccc1)C(=O)NO`, the IC50 in assay [1] was over 100 µM. In turn, `CC(C)C[C@H](NC(=O)[C@@H](O)[C@H](N)Cc1ccccc1)C(=O)O` [UBENIMEX] showed an IC50 in assay [5] of 490 µM.

On to `C[C@H](NC(=O)NCCc1ccccc1)C(=O)NO`, for which, in assay [1], the IC50 is 21 µM. Same read-out and setting: in the case of `CC[C@H](C)[C@H](NC(=O)NCCc1ccccc1)C(=O)NO` it was over 100 µM; in that of `O=C(CNC(=O)NCCc1ccccc1)NO`, 52 µM. The same measure, in the same setting: to `CC(C)C[C@H](NC(=O)NC1CCCCC1)C(=O)NO` belongs over 100 µM; to `O=C(NCCc1ccccc1)N[C@@H](Cc1ccccc1)C(=O)NO`, 6.5 µM.

`CSCC[C@H](NC(=O)NCCc1ccccc1)C(=O)NO` yielded a concentration for half-maximal inhibition (IC50) in assay [1] of over 100 µM. In the case of `CSCC[C@H](NC(=O)NC(C)(C)C)C(=O)NO`, in assay [1], the IC50 is over 100 µM.

Regarding `CC(C)C[C@H](NC(=O)OCCc1ccccc1)C(=O)NO`, half-maximal inhibition in assay [1] (IC50) required 18 µM. As for `CSCC[C@H](NC(=O)NCc1ccccc1)C(=O)NO`, the IC50 in assay [2] was over 500 µM; in assay [1], 3.8 µM; in assay [3] it was 22 µM; in assay [5], over 1000 µM. For the compound `CC[C@H](C)[C@H](NC(=O)NCc1ccccc1)C(=O)NO`, the IC50 in assay [2] was over 500 µM; in assay [1], 4.1 µM; in assay [3] it was 39 µM; in assay [5], 770 µM. Moreover, the inhibition entry in assay [4] is “inactive”.

Turning to `CC(C)C[C@H](NC(=O)NC(C)(C)C)C(=O)NO`, the IC50 in assay [1] is over 100 µM. In assay [1], `O=C(N[C@@H](Cc1ccccc1)C(=O)NO)N[C@@H](Cc1ccccc1)C(=O)NO` gave an IC50 of over 100 µM. Same read-out and setting: to `CC(C)[C@H](NC(=O)NC(C)(C)C)C(=O)NO` belongs over 100 µM; to `CC(C)C[C@H](NC(=O)N[C@@H](CC(C)C)C(=O)NO)C(=O)NO`, over 100 µM.

What is called IC50 is the concentration that inhibits the measured activity by half.
